Assays:
[1] = Inhibition of Prostaglandin G/H synthase activity in sheep seminal vesicle was determined; assay type: tissue-based, Ovis aries
Method in brief: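 Sheep seminal vesicle microsomes (32 μg protein) were incubated with [14C]arachidonic acid (0.1 μCi/mL) in pH 7.4 phosphate buffer containing glutathione, epinephrine and EDTA for 10 min at 37 °C. Substrate was removed by two hexane/EtOAc extractions, and aqueous-phase radioactivity was counted by scintillation.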

[2] = biological target: T1, Polyunsaturated fatty acid 5-lipoxygenase (Rattus norvegicus, UniProt P12527); test: In vitro inhibition against 5-lipoxygenase in RBL-1 cells was determined; assay type: cell-based
T1 sequence (P12527 whole entry): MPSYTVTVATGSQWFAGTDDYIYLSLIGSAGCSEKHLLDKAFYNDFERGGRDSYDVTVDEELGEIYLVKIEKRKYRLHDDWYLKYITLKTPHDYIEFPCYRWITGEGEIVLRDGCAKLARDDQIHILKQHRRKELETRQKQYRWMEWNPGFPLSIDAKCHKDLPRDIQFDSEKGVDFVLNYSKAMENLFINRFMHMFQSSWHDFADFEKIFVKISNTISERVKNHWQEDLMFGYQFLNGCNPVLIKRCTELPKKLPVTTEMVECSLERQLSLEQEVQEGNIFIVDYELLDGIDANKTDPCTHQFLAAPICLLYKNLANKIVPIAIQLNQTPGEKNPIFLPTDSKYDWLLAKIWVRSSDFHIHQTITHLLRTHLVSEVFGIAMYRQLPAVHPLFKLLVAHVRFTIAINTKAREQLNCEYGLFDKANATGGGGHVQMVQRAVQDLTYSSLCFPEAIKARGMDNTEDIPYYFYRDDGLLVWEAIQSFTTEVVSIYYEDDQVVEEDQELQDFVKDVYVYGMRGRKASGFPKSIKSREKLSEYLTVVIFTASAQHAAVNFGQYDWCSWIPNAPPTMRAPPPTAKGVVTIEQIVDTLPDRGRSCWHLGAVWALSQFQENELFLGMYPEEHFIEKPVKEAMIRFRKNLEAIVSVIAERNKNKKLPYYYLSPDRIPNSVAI

Rattus norvegicus = species: Rattus norvegicus; test: Inhibition of lipid peroxidation in rat liver microsomes at 1 uM; assay type: functional
Mus musculus = test: Inhibition of arachidonic acid induced mouse ear edema at 30 ug/ear; assay type: functional
Method in brief: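 Male ICR mice (25–28 g), 4–8 per group, received the compound topically in acetone, then 1 mg arachidonic acid on the inner surface of one ear. After 1 h, swelling was taken as the weight difference between challenged and unchallenged ears. Inhibition = (C−T)/C × 100; mean ± SE; Student's t test.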

[3] = biological target: Prostaglandin G/H synthase 1 (Ovis aries) (UniProt P05979); test: Inhibition of Prostaglandin G/H synthase activity in sheep seminal vesicle was determined 100 uM
[4] = biological target: Prostaglandin G/H synthase 1 (Ovis aries) (UniProt P05979); test: as above; remark: listed apart in the source
[5] = biological target: Prostaglandin G/H synthase 1 (Ovis aries) (UniProt P05979); test: Inhibition of Prostaglandin G/H synthase activity in sheep seminal vesicle was determined at 100 uM
[6] = biological target: Prostaglandin G/H synthase 1 (Ovis aries) (UniProt P05979); test: Inhibition of Prostaglandin G/H synthase activity in sheep seminal vesicle was determined; parameters: concentration or dose not given beside the values; conditions: concentration not given here
[7] = biological target: T2, Polyunsaturated fatty acid 5-lipoxygenase (Rattus norvegicus) (UniProt P12527); test: In vitro inhibition against 5-lipoxygenase in RBL-1 cells was determinedb at 100 uM; assay type: cell-based
T2 sequence (whole entry): T1 sequence (P12527 whole entry)
Method in brief: (§1)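 Single-concentration test at 100 μM, given as percent inhibition versus control, average of two determinations. RBL-1 cell homogenate (5 × 10⁶ cells) with 2 mM CaCl2 and 0.66 mM arachidonic acid, pH 7.4 phosphate buffer, 3 min at 37 °C. 5-HETE was measured by HPLC absorbance at 235 nm.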

[8] = biological target: T2, Polyunsaturated fatty acid 5-lipoxygenase (Rattus norvegicus); test: In vitro inhibition against 5-lipoxygenase in RBL-1 cells was determined at 100 uM; assay type: cell-based; method in brief: as §1
[9] = biological target: T2, Polyunsaturated fatty acid 5-lipoxygenase (Rattus norvegicus); test: In vitro inhibition against 5-lipoxygenase in RBL-1 cells was determined at 10e-4 M; assay type: cell-based
Method in brief: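 RBL-1 cells grown in RPMI-1640 with 10% heat-inactivated newborn calf serum at 37 °C in 5% CO2, harvested in growth phase, suspended in 50 mM phosphate buffer pH 7.4 (0.25 M sucrose, 1 mM EDTA, 2 mM glutathione) and stored at -70 °C. Homogenate (5 × 10⁶ cells), 2 mM CaCl2 and 0.66 mM arachidonic acid incubated 3 min at 37 °C. MeOH stop, 5-HETE by HPLC at 235 nm. Percent inhibition versus control at 10⁻⁴ M, mean of two determinations.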

[10] = biological target: Cyclooxygenase (Homo sapiens) (UniProt P35354+P23219); test: Inhibition of Prostaglandin G/H synthase activity in sheep seminal vesicle was determined 10E-4 […]; assay type: tissue-based; conditions: Ovis aries, target entry is the homologue from another species

Prostaglandin G/H synthase 1 (Ovis aries), sequence (P05979 whole entry, looked up): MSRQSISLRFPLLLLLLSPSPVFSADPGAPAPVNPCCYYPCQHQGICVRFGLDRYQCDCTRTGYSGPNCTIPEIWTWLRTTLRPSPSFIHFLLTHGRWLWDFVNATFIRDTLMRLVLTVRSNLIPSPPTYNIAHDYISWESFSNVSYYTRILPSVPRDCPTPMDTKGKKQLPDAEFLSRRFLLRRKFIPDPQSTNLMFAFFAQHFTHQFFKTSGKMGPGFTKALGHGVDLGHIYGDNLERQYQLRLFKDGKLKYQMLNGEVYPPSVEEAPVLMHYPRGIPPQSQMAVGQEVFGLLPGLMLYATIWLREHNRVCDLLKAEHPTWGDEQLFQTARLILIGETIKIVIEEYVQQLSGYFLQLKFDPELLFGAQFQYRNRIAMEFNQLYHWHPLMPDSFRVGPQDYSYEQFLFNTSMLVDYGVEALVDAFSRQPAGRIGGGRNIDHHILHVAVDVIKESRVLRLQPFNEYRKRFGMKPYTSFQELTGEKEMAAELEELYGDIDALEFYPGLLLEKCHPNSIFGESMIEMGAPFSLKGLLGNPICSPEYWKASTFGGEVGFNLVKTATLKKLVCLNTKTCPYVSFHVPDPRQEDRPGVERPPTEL

Row | SMILES | IC50 [1] | IC50 [2] | further results
1 | COc1ccccc1C(=O)/C=C/c1ccc(O)c(O)c1 | 13 µM | 27 nM | –
2 | O=C(/C=C/c1ccc(O)c(O)c1)c1cccc(O)c1 | 140 µM | 4.2 nM | inhibition (Rattus norvegicus): 24%
3 | COc1cccc(C(=O)/C=C/c2ccc(O)c(O)c2)c1 | 15 µM | 6.5 nM | –
4 | O=C(/C=C/c1ccccc1)c1ccc(O)cc1O [2',4'-DIHYDROXYCHALCONE] | 280 µM | – | inhibition (Rattus norvegicus): 5%
5 | COc1ccc(C(=O)/C=C/c2ccc(O)c(O)c2)c(OC)c1 | 160 µM | 10 nM | –
6 | O=C(/C=C/c1ccc(O)c(O)c1)c1ccccc1 | 34 µM | 43 nM | inhibition (Rattus norvegicus): 44%
7 | Oc1c(Cc2ccccc2)ccc2ccccc12 | 24 µM | 6.9 nM | Inhibition (Mus musculus): 67%
8 | O=C(/C=C/c1ccc(O)c(O)c1)c1ccccc1Cl | – | 92 nM | IC50 [3]: 71 µM
9 | COc1ccc(OC(C)C)cc1C(=O)/C=C/c1ccc(O)c(O)c1 | 60 µM | 14 nM | Inhibition (Mus musculus): 34%
10 | COc1cc(/C=C/C(=O)c2ccccc2O)ccc1O | – | – | inhibition (Rattus norvegicus): 14%; IC50 [3]: 63 µM
11 | COc1ccc(C(=O)/C=C/c2ccc(O)c(O)c2)cc1 | 490 µM | 20 nM | –
12 | COc1ccc(C(=O)/C=C/c2ccc(O)c(O)c2)c(O)c1 [CALYTHROPSIN] | 65 µM | – | –
13 | CC(Cc1ccc(O)c(O)c1)C(C)Cc1ccc(O)c(O)c1 (stereo not given) [NORDIHYDROGUAIARETIC ACID] | 210 µM | – | –
14 | O=C(/C=C/c1ccc(O)c(O)c1)c1cc(O)ccc1O | 170 µM | 64 nM | –
15 | Cc1ccc(O)c(C(=O)/C=C/c2ccc(O)c(O)c2)c1 | 120 µM | 39 nM | –
16 | Cc1cccc(C(=O)/C=C/c2ccc(O)c(O)c2)c1 | 71 µM | 27 nM | –
17 | Cc1ccc(C(=O)/C=C/c2ccc(O)c(O)c2)cc1 | 210 µM | 76 nM | –
18 | O=C(/C=C/c1ccccc1)c1ccc(O)cc1 | – | – | inhibition [4]: 20%; inhibition (Rattus norvegicus): 5%
19 | O=C(/C=C/c1ccc(O)c(O)c1)c1ccc(O)cc1 | 320 µM | – | inhibition (Rattus norvegicus): 36%

Row | SMILES | IC50 [1] | IC50 [2] | further results
20 | O=C(/C=C/c1ccc(O)c(O)c1)c1ccccc1O | – | 23 nM | inhibition (Rattus norvegicus): 45%; IC50 [3]: 44 µM
21 | CCCCOc1ccc(O)c(C(=O)/C=C/c2ccc(O)c(O)c2)c1 | – | 1000 nM | inhibition [5]: 4.2%; Inhibition (Mus musculus): 33%
22 | COc1ccc2c(c1)c(CC(=O)O)c(C)n2C(=O)c1ccc(Cl)cc1 [INDOMETHACIN] | 0.8 µM | – | Inhibition (Mus musculus): 4.8%
23 | COc1ccc(/C=C/C(=O)c2ccccc2O)cc1O | – | – | inhibition [6]: 8.6%; inhibition [7]: -4.5%; inhibition (Rattus norvegicus): 11%
24 | CC(C)Oc1ccc(C(=O)/C=C/c2ccc(O)c(O)c2)cc1 | – | 41 nM | inhibition [5]: 11%
25 | CCOc1ccc(OC)cc1C(=O)/C=C/c1ccc(O)c(O)c1 | 2 µM | 27 nM | –
26 | COc1ccc(C(=O)/C=C/c2ccc(O)c(OC)c2)cc1 | – | 12000 nM | inhibition [6]: -7.3%; inhibition (Rattus norvegicus): 2.3%
27 | O=C(/C=C/c1ccccc1)c1ccccc1O | – | – | inhibition [4]: 13%; inhibition (Rattus norvegicus): 6%; inhibition [8]: 19%
28 | COc1ccc(C)cc1C(=O)/C=C/c1ccc(O)c(O)c1 | 30 µM | 24 nM | Inhibition (Mus musculus): 47%
29 | COc1ccc(C(=O)/C=C/c2ccc(O)c(O)c2)cc1OC | 140 µM | 18 nM | –
30 | CCOc1ccc(OCC)c(C(=O)/C=C/c2ccc(O)c(O)c2)c1 | 24 µM | 2.4 nM | Inhibition (Mus musculus): -18%
31 | O=C(/C=C/c1ccc(O)c(O)c1)c1c(O)cc(O)cc1O [3,4,2',4',6'-PENTAHYDROXYCHALCONE] | – | 140 nM | inhibition [4]: 11%; inhibition (Rattus norvegicus): 18%
32 | Cc1ccc(C(=O)/C=C/c2ccc(O)c(O)c2)c(C)c1 | 41 µM | 17 nM | –
33 | Cc1cc(C)c(C(=O)/C=C/c2ccc(O)c(O)c2)c(C)c1 | 280 µM | 400 nM | –
34 | O=C1CCN(c2ccccc2)N1 [PHENIDONE] | 80 µM | – | Inhibition (Mus musculus): 24.6%
35 | COc1ccc(OC)c(C(=O)/C=C/c2ccc(O)c(O)c2)c1 | 9.2 µM | – | –
36 | O=C(O)c1ccccc1Nc1cccc(C(F)(F)F)c1 [FLUFENAMIC ACID] | 19 µM | – | inhibition [9]: -0.1%
37 | CN1C(C(=O)Nc2ccccn2)=C(O)c2ccccc2S1(=O)=O [PIROXICAM] | 460 µM | – | inhibition [9]: 19%
38 | CC(C)c1ccc(O)c(C(=O)/C=C/c2ccc(O)c(O)c2)c1 | 37 µM | 4 nM | Inhibition (Mus musculus): 16%

Row | SMILES | IC50 [1] | IC50 [2] | further results
39 | O=C(/C=C/c1ccccc1)c1c(O)cc(O)cc1O [2',4',6-TRIHYDROXYCHALCONE] | – | – | inhibition [6]: 6.9%; inhibition (Rattus norvegicus): 9%
40 | COc1cc(C(=O)/C=C/c2ccc(O)c(O)c2)ccc1O | – | 9 nM | inhibition [5]: 14%
41 | COc1cc(/C=C/C(=O)c2ccc(Cl)cc2)ccc1O | 41 µM | 8900 nM | –
42 | O=C(/C=C/c1ccc(O)c(O)c1)c1ccc([N+](=O)[O-])cc1 | – | 23 nM | inhibition [6]: 5%
43 | CCOc1ccc(O)c(C(=O)/C=C/c2ccc(O)c(O)c2)c1 | 130 µM | 5.3 nM | Inhibition (Mus musculus): 42%
44 | CCOc1ccc(OC)c(C(=O)/C=C/c2ccc(O)c(O)c2)c1 | 26 µM | 3.8 nM | –
45 | COc1cc(C(=O)/C=C/c2ccc(O)c(O)c2)cc(OC)c1OC | – | 16 nM | inhibition [5]: 13%
46 | O=C(/C=C/c1ccc(O)c(O)c1)c1ccc(Cl)cc1 | 1400 µM | 8.5 nM | –
47 | O=C(/C=C/c1ccc(O)cc1)c1ccccc1O | 390 µM | – | inhibition (Rattus norvegicus): 6%
48 | COc1cccc(OC)c1C(=O)/C=C/c1ccc(O)c(O)c1 | – | 370 nM | inhibition [5]: 15%
49 | Cc1ccc(C)c(C(=O)/C=C/c2ccc(O)c(O)c2)c1 | 44 µM | 16 nM | –
50 | O=C(/C=C/c1ccc(O)cc1)c1ccc(O)cc1O [ISOLIQUIRITIGENIN] | – | 35000 nM | inhibition (Rattus norvegicus): 9%
51 | O=C(/C=C/c1ccc(O)cc1)c1c(O)cc(O)cc1O | – | – | inhibition [6]: 3.1%; inhibition (Rattus norvegicus): 8%
52 | O=c1c(O)c(-c2ccc(O)c(O)c2)oc2cc(O)cc(O)c12 | – | – | inhibition [10]: 13%
53 | O=C(/C=C/c1ccc(O)c(O)c1)c1ccccc1C(F)(F)F | 230 µM | 58 nM | –
54 | CN(C)c1ccc(C(=O)/C=C/c2ccc(O)c(O)c2)cc1 | 810 µM | 4.7 nM | –
55 | O=C(/C=C/c1ccc(O)c(O)c1)c1ccc(O)cc1O [BUTEIN] | – | 4.6 nM | inhibition (Rattus norvegicus): 40%; IC50 [3]: 120 µM
56 | CC(C)Oc1ccc(O)c(C(=O)/C=C/c2ccc(O)c(O)c2)c1 | 140 µM | 11 nM | –
57 | CN(C)c1cccc(C(=O)/C=C/c2ccc(O)c(O)c2)c1 | 41 µM | 9.8 nM | –

Reference: ChEMBL document CHEMBL1127082, “3,4-Dihydroxychalcones as potent 5-lipoxygenase and cyclooxygenase inhibitors” (J Med Chem, 1993)
